# Experiments:
# [1] = target: T1, Sterol O-acyltransferase 1 (Rattus norvegicus, UniProt O70536); assay: Inhibition of acyl coenzyme A:cholesterol acyltransferase (ACAT) activity in rat liver microsome; format: microsomes
# T1 sequence (O70536 whole entry): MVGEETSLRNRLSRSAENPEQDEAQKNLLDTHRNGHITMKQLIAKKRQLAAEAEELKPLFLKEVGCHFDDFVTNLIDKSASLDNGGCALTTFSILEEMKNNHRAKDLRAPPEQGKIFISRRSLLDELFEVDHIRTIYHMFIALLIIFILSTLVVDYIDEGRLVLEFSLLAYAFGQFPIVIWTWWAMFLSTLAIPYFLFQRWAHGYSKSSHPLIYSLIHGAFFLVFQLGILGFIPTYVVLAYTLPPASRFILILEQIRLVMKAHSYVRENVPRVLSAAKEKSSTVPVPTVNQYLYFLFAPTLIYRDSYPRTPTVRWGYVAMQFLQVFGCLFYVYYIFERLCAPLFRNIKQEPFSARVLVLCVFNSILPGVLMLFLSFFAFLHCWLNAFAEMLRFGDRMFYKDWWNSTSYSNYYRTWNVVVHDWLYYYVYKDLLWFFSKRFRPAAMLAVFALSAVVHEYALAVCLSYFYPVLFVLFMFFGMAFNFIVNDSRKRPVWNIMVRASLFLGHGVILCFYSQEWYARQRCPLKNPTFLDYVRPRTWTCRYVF
# Procedure, shortened: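 The assay used rat hepatic microsomes from cholesterol-fed animals (60 μg protein) and 90 μM radiolabeled oleoyl-CoA. Cholesterol ester product was resolved by TLC and counted by scintillation. IC50 was the concentration inhibiting 50% of enzyme activity.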
# [2] = target: T2, Sterol O-acyltransferase 1 (Rattus norvegicus) (UniProt O70536); assay: Tested in vitro for acyl coenzyme A:cholesterol acyltransferase (ACAT) activity in rat liver microsome at a concentration of 1 micro g/mL; format: microsomes
# T2 sequence (whole entry): T1 sequence (O70536 whole entry)
# Procedure, shortened: (§1)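 Enzyme source was hepatic microsomes from cholesterol-fed rats, 60 μg microsomal protein per reaction, with 90 μM radiolabeled oleoyl-CoA. Cholesterol ester formed was separated by TLC and quantified by scintillation counting. Compounds were tested at a single fixed concentration of 1 or 10 μg/mL, and results were given as percent inhibition of enzyme activity.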
# Rattus norvegicus = assay: Tested in vivo for anti-hypercholesterolaemic activity in male Sprague-Dawley rat.; format: functional
# Procedure, shortened: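 Compound was given at 0.03% w/w in the diet (about 30 mg/kg/day). Basal-diet rats (n = 4) gave a baseline that was subtracted. Plasma cholesterol was measured enzymatically, and the result was expressed as percent change versus undosed controls.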
# [3] = target: T2, Sterol O-acyltransferase 1 (Rattus norvegicus); assay: Tested in vitro for Acyl coenzyme A:cholesterol acyltransferase (ACAT) activity in rat liver microsome at a concentration of 1 micro g/mL
# [4] = target: T2, Sterol O-acyltransferase 1 (Rattus norvegicus); assay: In vitro acyl coenzyme A:cholesterol acyltransferase (ACAT) activity in rat liver microsome at a concentration of 10 micro g/mL; format: microsomes; procedure, shortened: as §1
SMILES,IC50 [1] [µM],inhibition [2] [%],Change (Rattus norvegicus) [%],inhibition [3] [%],inhibition [4] [%]
Cc1cccc(-c2nc(SC[C@H]3C[C@@](C)(O)CC(=O)O3)[nH]c2-c2cccc(C)c2)c1.Cc1cccc(-c2nc(SC[C@H]3C[C@](C)(O)CC(=O)O3)[nH]c2-c2cccc(C)c2)c1,0.064,94,-64,,
c1ccc(-c2nc(SCC3OCCO3)[nH]c2-c2ccccc2)cc1,0.53,98,-29,,
c1ccc(-c2nc(SCC3CCCCC3)[nH]c2-c2ccccc2)cc1,0.1,95,-92,,
CO[C@]1(C)C[C@H](O)C[C@@H](CSc2nc(-c3ccccc3)c(-c3ccccc3)[nH]2)O1,,,,85,
c1ccc(-c2nc(SCC3CCCCO3)[nH]c2-c2ccccc2)cc1 (stereo not given),0.21,92,-38,,
c1ccc(-c2nc(SCCCC3OCCCO3)[nH]c2-c2ccccc2)cc1,0.047,96,-57,,
C[C@@]1(O)CC(=O)OC(CSc2nc(-c3ccccc3)c(-c3ccccc3)[nH]2)C1 (stereo not given in full),0.17,,-105,,98
CC1(C)CC(=O)OC(CSc2nc(-c3ccccc3)c(-c3ccccc3)[nH]2)C1 (stereo not given),0.1,94,-17,,
CC(O)(CC(=O)OC(C)(C)C)CC(O)CSc1nc(-c2ccc(Cl)cc2)c(-c2ccc(Cl)cc2)[nH]1 (stereo not given),0.25,,-53,,97
CCOC(CSc1nc(-c2ccccc2)c(-c2ccccc2)[nH]1)OCC,0.25,,-37,,99
O=C1CCCC(CSc2nc(-c3ccccc3)c(-c3ccccc3)[nH]2)O1 (stereo not given),0.74,,16,,95
CCOC(CCSc1nc(-c2ccccc2)c(-c2ccccc2)[nH]1)OCC,0.069,95,4,,
c1ccc(-c2nc(SCC3OCCCO3)[nH]c2-c2ccccc2)cc1,0.18,,-10,,97
CC1=CC(=O)OC(CSc2nc(-c3ccccc3)c(-c3ccccc3)[nH]2)C1 (stereo not given),0.2,,27,,98
